High-throughput results: PubChem BioAssay, Johns Hopkins Ion Channel Center
KCNK9 block: human KCNK9 channel inhibition. B-score at 10 µM. Q9NPC2. HEK293 KCNK9, FluxOR thallium flux fluorescence; stronger effect = lower value. AID 488922. actives 1.2% (n = 310,000);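 active = ratio B-score over 3 SD below the library mean, with starting fluorescence within 5 SD of its mean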;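 note: negative B-score means less thallium flux so channel inhibition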
Target sequence (Q9NPC2 whole entry, looked up): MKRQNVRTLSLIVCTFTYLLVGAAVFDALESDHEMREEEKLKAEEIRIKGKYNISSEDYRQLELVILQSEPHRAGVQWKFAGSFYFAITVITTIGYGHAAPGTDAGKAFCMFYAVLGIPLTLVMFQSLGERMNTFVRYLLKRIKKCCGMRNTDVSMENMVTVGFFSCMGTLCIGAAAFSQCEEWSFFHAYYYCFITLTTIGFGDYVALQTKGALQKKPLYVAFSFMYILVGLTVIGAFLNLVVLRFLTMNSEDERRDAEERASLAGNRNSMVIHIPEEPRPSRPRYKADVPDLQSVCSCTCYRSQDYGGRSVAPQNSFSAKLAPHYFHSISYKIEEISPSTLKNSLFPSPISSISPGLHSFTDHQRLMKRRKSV
KCNQ1 act: human KCNQ1 channel potentiation or activation | AID 2648 | actives 0.35% (n = 310,000) | CHO-K1 KCNQ1, thallium flux FluxOR fluorescence; stronger effect = higher value | B-score at 10 µM;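 active = fluorescence ratio B-score, a plate-corrected score, at least three library SD, with initial intensity B-score within 5 SD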
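assay system = CHO-K1 cells stably expressing KCNQ1 | medium = assay buffer, equal DMSO in all wells | timing = 37 °C overnight plating, 90-min dark dye load, 20-min compound pretreatment | measured by = kinetic FluxOR thallium fluorescence, 10-s 1-Hz baseline, 110-s post-stimulus read | measure = fluorescence change relative to baseline, converted to B score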
KCNK3 block: human KCNK3 channel inhibition, primary screen; O14649; CHO-KCNK3 thallium flux, FluxOR fluorescence; stronger effect = lower value; B-score at 10 µM; actives 0.84% (n = 340,000); AID 602410;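 active = B-score under library mean minus 4 SD, starting fluorescence ratio at most library mean plus 5 SD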;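 note: more negative B-score means stronger inhibition of thallium flux through KCNK3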
hERG protect: compounds protecting human hERG from proarrhythmic drug block; CHO-hERG, FluxOR thallium flux, dofetilide IC70 present; activation (rescue from dofetilide block), less the hit threshold, % at 10 µM; actives 0.51% (n = 310,000); AID 1511;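 active = activation above the mean of controls blocked by dofetilide plus 5 SD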;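 note: thallium influx through hERG after potassium depolarization seen as dye fluorescence rise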
Kir21 inh: inhibitors of mouse Kir2.1 inward-rectifier potassium channel; P35561; B-score at 10 µM; HEK293-Kir2.1, FluxOR thallium flux fluorescence; stronger effect = lower value; actives 0.85% (n = 310,000);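 active = fluorescence ratio B-score at or below minus 3 SD of library scores, with starting-brightness B-score within 2 SD, cut at about -4.2 in these data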;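 note: channel flux triggered by added potassium and thallium sulfate stimulus; B-score of peak minus minimum fluorescence over baseline after thallium stimulus; more negative B-score means stronger Kir2.1 block with less thallium influx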
KCNQ1 inh: inhibitors of human KCNQ1 potassium channel. AID 2642. P51787. actives 1.3% (n = 310,000). CHO-K1 KCNQ1, FluxOR thallium flux fluorescence; stronger effect = higher value. B-score at 10 µM;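 active = compounds whose thallium flux B-score, printed positive for inhibition, exceeds three library SD while starting fluorescence stays within three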;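 note: channel opened by potassium depolarization with thallium stimulus after 20 min compound exposure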
KCNK9 block conf: human KCNK9 inhibitor confirmation. actives 43% (n = 4,900). HEK293 KCNK9 cells, FluxOR thallium flux fluorescence. shares compounds with KCNK9 block. inhibition, % at 10 µM;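 active = thallium signal inhibited by more than 5 SD of the compound-free buffer control wells, on both duplicate plates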;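 note: 0% = assay buffer control wells without compound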
Kir21 sel: selectivity of KCNK9 modulators against mouse Kir2.1; shares compounds with KCNK9 block; Kir2.1 cells, FluxOR thallium flux fluorescence; inhibition, % at 10 µM; actives 4% (n = 4,900); AID 492993;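 active = thallium signal drop more than 5 SD beyond the mean of the no-compound control wells, seen in both duplicate plates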;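 note: signal is fluorescence rise after thallium addition divided by baseline fluorescence; plate controls were assay buffer only for no effect and full block by chlorpromazine control for full effect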
KCNK9 uninduced: second check of KCNK9 modulator effects in non-induced HEK293 cells | shares compounds with KCNK9 block | FluxOR thallium flux | inhibition, % at 10 µM | actives 40% (n = 4,900) | AID 492997;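 active = thallium signal drop beyond 5 SD of the untreated control mean, on both duplicate plates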;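 note: plate controls were buffer only IC0 wells for no effect and SID17386958 at its maximal inhibitory level for full effect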
* = called active by the depositor; i = inactive; . = no result shown. Most compounds without a hit are left out; they make up all but 3.7% or so of the library.

SMILES	KCNK9 block	KCNQ1 act	KCNK3 block	hERG protect	Kir21 inh	KCNQ1 inh	KCNK9 block conf	Kir21 sel	KCNK9 uninduced
COc1cccc(C2C3=C(N=c4s/c(=C\c5ccc(OCC(=O)O)cc5)c(=O)n42)c2ccccc2CC3)c1 (configuration not stated)	i	i	.	0	0.06	i	i	i	i
Cc1ccc(C2CC(c3ccc(Cl)cc3)=NNC2=O)cc1 (configuration not stated)	i	i	i	-5	0.01	i	.	.	.
Cc1ccc(C(=O)c2c(NC(=O)c3ccccc3C)sc(C)c2C)cc1	i	i	i	-10	-0.29	i	i	i	i
CN(Cc1ccccn1)Cc1nc(Cc2ccccc2Cl)no1	i	i	i	-4	-0.54	i	.	.	.
COc1ccc2c(c1)C(=O)Cc1ccccc1O2	i	i	i	-2	0.06	i	.	.	.
CCOc1ccc(N2C(=O)c3cccnc3C2Nc2ccc(C)cc2)cc1 (configuration not stated)	i	i	i	-7	1.2	i	i	i	i
O=C(NCCO)N1c2ccccc2Sc2ccccc21	i	i	i	-3	-0.01	i	.	.	.
COc1ccccc1CNC(=O)c1nccnc1CO	i	i	i	-2	0.54	i	.	.	.
Cc1cccc(N2CCN(C(=O)COc3ccc4ccc(=O)oc4c3)CC2)c1C	i	i	i	-9	-0.51	i	.	.	.
CNC(=S)NCc1ccc2[nH]c3c(c2c1)CCCC3	i	i	i	-25	-0.13	i	.	.	.
CN(Cc1cccc(Cl)c1Cl)C(=O)c1cccc(S(=O)(=O)N2CCN(Cc3ccccc3)CC2)c1	i	i	i	-10	0.59	i	i	i	i
Clc1ccc(C(c2nnnn2C2CCCCC2)N(Cc2cccnc2)Cc2ccco2)cc1 (configuration not stated)	-11*	i	i	-9	1.6	i	i	i	45%*
CCCNC(=O)c1onc(CSc2ccc(Cl)cc2)c1C(=O)NCC1CC1	i	i	i	-10	1.2	i	i	i	i
COc1ccc(CNC(=O)CCSCc2cccc(F)c2)cc1	i	i	i	-4	-0.97	i	.	.	.
CCOc1ccc(N(C)Cc2cc(=O)oc3ccc(OCC)cc23)cc1	-11*	i	i	-4	-0.15	i	42%*	i	32%*
COc1ccc(NC(=S)N(CCCN2CCOCC2)C(C)c2cc3ccccc3o2)cc1 (configuration not stated)	i	i	i	-12	0.32	i	.	.	.
CCOC(=O)C1CCN(c2nc(-c3ccc(Br)cc3)nc3ccccc23)CC1	-8.8*	i	i	-12	2.6	i	i	i	22%*
NC(=O)c1ccc(SCC(=O)OCC(=O)N2CCCC2=O)c([N+](=O)[O-])c1	i	i	i	-12	0.47	i	.	.	.
CCOC(=O)[C@@H]1[C@H]2COc3ccc(Br)cc3[C@H]2N2C(=O)N(c3cccc(Cl)c3)C(=O)[C@]12C	-11*	i	i	-8	-0.85	i	73%*	i	28%*
Cc1ccc(NC2CCCN(C(=O)c3cn4cccc(C)c4n3)C2)cc1C (configuration not stated)	i	i	i	-5	-0.17	i	i	i	i
O=C(NCCCN1CCOCC1)c1ccc(-c2ccc(Cl)cc2)o1	i	i	i	-20	0.02	i	.	.	.
Cc1ccc(NC(=O)CN2CCc3cc4c(cc3C2C)OCCCO4)cc1 (configuration not stated)	i	i	i	-12	0.12	i	.	.	.
Cc1ccc2sc(NNC(=O)c3cc(=O)c4ccccc4o3)nc2c1C	i	i	i	-21	-0.55	i	i	i	i
Cc1ccc(OCCCCN2CCc3ccccc3C2)c(C)c1	i	i	i	-11	-0.31	i	.	.	.
Cn1c(N)c(C(=O)COC(=O)c2ccccc2C(=O)c2ccc(Cl)cc2)c(=O)n(C)c1=O	.	.	i	.	.	.	.	.	.
SMILES	KCNK9 block	KCNQ1 act	KCNK3 block	hERG protect	Kir21 inh	KCNQ1 inh	KCNK9 block conf	Kir21 sel	KCNK9 uninduced
Cc1cc2c(cc1C)N(C(=O)CSC1=NCCS1)C(C)(C)c1ssc(=S)c1-2	-8.6*	i	i	-10	1.6	i	50%*	i	31%*
CC(=O)Nc1ccc(NC(=S)Nc2ccccc2)cc1	i	i	i	-9	0.42	i	.	.	.
Cc1ccc2oc(=O)n(Cc3ccccc3)c2c1	i	i	i	-5	0.71	i	.	.	.
Cc1cccc(C(=O)NC(=S)Nc2ccc(Cc3ccncc3)cc2)c1	i	i	i	-4	0.14	i	i	i	i
CN(Cc1ccccc1)C(=O)c1cccc(NC(=O)Cc2ccc(NC(=O)C3CCN(C(=O)C4CC4)CC3)cc2)c1	.	.	i	.	.	.	.	.	.
O=C(CNC(c1ccccc1)c1ccccc1)Nc1ccccc1-c1ccccc1	-12*	i	i	-14	-2.1	i	26%*	i	42%*
CCNc1nc(NC(C)C)nc(SCCOC(=O)c2ccccc2)n1	i	i	i	-6	-1.4	i	.	.	.
COc1ccccc1Oc1ccc(N/C=C/C(=O)c2ccc(C)o2)cc1	i	i	i	-4	-0.86	i	i	i	i
O=C(O)CC1S/C(=N/N=C/c2ccccn2)NC1=O (configuration not stated)	i	i	i	-3	2.4	i	.	.	.
CN(C)c1ccc(/C=C(\C#N)C(=O)NCc2ccco2)cc1	i	i	.	-5	-0.87	i	.	.	.
O=C(O)CC(Cc1ccccc1)c1ccc2c(c1)OCO2 (configuration not stated)	i	i	i	-16	0.03	i	.	.	.
CCOC(=O)C1CSC2(CCC(c3ccccc3)CC2)N1 (configuration not stated)	i	i	i	-11	-2.4	i	i	i	i
O=C(CCNC(=O)c1ccccc1Cl)Nc1nc(-c2ccc3ccccc3c2)cs1	-8.2*	i	i	-8	-1.1	i	42%*	i	i
Cc1cccc(-c2noc(CN(C(=O)c3ccc4c(c3)OCO4)C(C)C)n2)c1	i	i	i	-6	-1.8	i	.	.	.
COc1ccc(CN2[C@@H](CC(=O)O)c3ccc(C(F)(F)F)cc3S2(=O)=O)cc1	i	i	.	-3	-0.26	i	.	.	.
